# Assay results as given in ChEMBL document CHEMBL1137743, “Synthesis, antimicrobial evaluation and QSAR study of some 3-hydroxypyridine-4-one and 3-hydroxypyran-4-one derivatives” (2009).
# Columns and labels:
# Candida albicans = assay: Antifungal activity against Candida albicans PTCC 5027 after 48 hrs by microplate alamar blue assay; type: functional; conditions: for MIC: Candida albicans, PTCC 5027, 48 h
# Outline: (§1)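 Fungi from Persian type culture collection, tested in RPMI 1640 buffered with MOPS at pH 7.0. Final inoculum 1.5 ×10⁵. Compounds in DMSO, twofold serial dilutions over 8–512 in 96-well plates with Alamar Blue, incubated 48 h at 25 °C. MIC is the lowest concentration blocking the blue-to-pink shift. Ketoconazole was the reference agent.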
# Pseudomonas aeruginosa = assay: Antibacterial activity against Pseudomonas aeruginosa PTCC 1074 after 24 hrs by microplate alamar blue assay; type: functional; conditions: for MIC: Pseudomonas aeruginosa, PTCC 1074, 24 h
# Outline: (§2)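 Bacteria from Persian type culture collection grown in Mueller–Hinton broth. Inoculum suspensions adjusted to 0.5 McFarland, final inoculum 1.5 ×10⁴. Compounds dissolved in DMSO, serially diluted twofold across the 8–512 range in 96-well plates, Alamar Blue added, sealed plates incubated 24 h at 37 °C. MIC is the lowest concentration preventing the blue-to-pink colour change. Ciprofloxacin was the reference drug.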
# Staphylococcus aureus = assay: Antibacterial activity against Staphylococcus aureus PTCC 1337 after 24 hrs by microplate alamar blue assay; type: functional; conditions: for MIC: Staphylococcus aureus, PTCC 1337, 24 h; outline: as §2
# Aspergillus flavus = assay: Antifungal activity against Aspergillus flavus PTCC 5003 after 48 hrs by microplate alamar blue assay; type: functional; conditions: PTCC 5003, 48 h; outline: as §1
# Aspergillus niger = assay: Antifungal activity against Aspergillus niger 5021 after 48 hrs by microplate alamar blue assay; type: functional; conditions: Aspergillus niger, 5021, 48 h; outline: as §1
# Escherichia coli = assay: Antibacterial activity against Escherichia coli PTCC 1338 after 24 hrs by microplate alamar blue assay; type: functional; conditions: PTCC 1338, 24 h; outline: as §2
# [1] = test system: Salmonella enterica subsp. enterica; assay: Antibacterial activity against Salmonella enteritidis PTCC 1091 after 24 hrs by microplate alamar blue assay; type: functional, Salmonella enterica subsp. enterica serovar Enteritidis; conditions: PTCC 1091, 24 h; outline: as §2
# Bacillus subtilis = assay: Antibacterial activity against Bacillus subtilis PTCC 1023 after 24 hrs by microplate alamar blue assay; type: functional; conditions: PTCC 1023, 24 h; outline: as §2
# Listeria monocytogenes = assay: Antibacterial activity against Listeria monocytogenes PTCC 1165 after 24 hrs by microplate alamar blue assay; type: functional; conditions: PTCC 1165, 24 h; outline: as §2
Structure (SMILES),-logMIC (Candida albicans),-logMIC (Pseudomonas aeruginosa),-logMIC (Staphylococcus aureus),MIC (Candida albicans) [µg/mL],MIC (Aspergillus flavus) [µg/mL],MIC (Aspergillus niger) [µg/mL],MIC (Pseudomonas aeruginosa) [µg/mL],MIC (Escherichia coli) [µg/mL],MIC (Staphylococcus aureus) [µg/mL],MIC [1] [µg/mL],MIC (Bacillus subtilis) [µg/mL],MIC (Listeria monocytogenes) [µg/mL]
Cc1cc(=O)oc2cc(NC(=O)c3cc(=O)c(O)cn3C)ccc12,3.89,3.59,4.49,–,–,–,–,–,–,–,–,–
Cc1cc(=O)oc2cc(NC(=O)c3cc(=O)c(OCc4ccccc4)co3)ccc12,3.89,3.59,3.89,–,–,–,–,–,–,–,–,–
O=C(O)c1cc(=O)c(OCc2ccccc2)co1,3.89,3.89,3.59,–,–,–,–,–,–,–,–,–
Cn1cc(OCc2ccccc2)c(=O)cc1C(=O)Nc1ccccc1,3.89,3.59,3.89,–,–,–,–,–,–,–,–,–
Cn1cc(O)c(=O)cc1C(=O)Nc1ccccc1,3.89,3.89,4.8,–,–,–,–,–,–,–,–,–
Cc1cc(=O)c(O)c(C(=O)Nc2cnc3ccccc3c2)o1,–,3.89,5.1,–,–,–,–,–,–,–,–,–
Cc1cc(=O)c(O)c(C(=O)Nc2cccc3ccccc23)o1,3.89,3.89,3.59,–,–,–,–,–,–,–,–,–
CCN(CC)Cc1c[nH]c(C)c(O)c1=O,3.89,3.29,4.19,512,512,512,256,512,512,128,> 512,> 512
Cc1cc(=O)oc2cc(NC(=O)c3cc(=O)c(OCc4ccccc4)cn3C)ccc12,3.89,3.89,3.59,–,–,–,–,–,–,–,–,–
Cc1cc(=O)c(OCc2ccccc2)c(C(=O)Nc2cnc3ccccc3c2)o1,3.89,3.89,3.89,–,–,–,–,–,–,–,–,–
O=C(Nc1ccccc1)c1cc(=O)c(OCc2ccccc2)co1,3.89,3.59,3.89,–,–,–,–,–,–,–,–,–
CCCCn1ccc(=O)c(O)c1C,3.59,3.29,3.89,256,256,256,512,512,256,256,512,> 512
CCCn1ccc(=O)c(O)c1C,3.29,3.89,3.29,256,256,512,512,128,16,128,256,512
O=C(O)c1cn(C2CC2)c2cc(N3CCNCC3)c(F)cc2c1=O [CIPROFLOXACIN],–,–,–,–,–,–,–,–,0.5,1,0.06,1
CC(=O)N1CCN(c2ccc(OCC3COC(Cn4ccnc4)(c4ccc(Cl)cc4Cl)O3)cc2)CC1 (stereo not given) [KETOCONAZOLE],–,–,–,2,8,4,–,–,–,–,–,–
O=c1cc(CO)occ1O [KOJIC ACID],3.89,3.89,3.59,–,–,–,–,–,–,–,–,–
